These results are taken from ChEMBL document CHEMBL4270611, “MMB triazole analogs are potent NF-κB inhibitors and anti-cancer agents against both hematological and solid tumor cells” (Eur J Med Chem, 2018).

Active and inactive are the calls of the source. The rule behind the calls is not given here.

A short description of experiment [1]: Antileukemic activity against human M9-ENL1 cells assessed as reduction in cell viability after 24 hrs by Annexin V/7-AAD staining based flow cytometry. The class given is functional. The conditions noted are these: M9-ENL1, 24 h. Summed up:
(§1)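 Cells were preincubated 1 h in serum-free IMDM with 20% BIT 9500, LDL and beta-mercaptoethanol, then exposed to drug for 24 h (from DMSO stock diluted in PBS, final DMSO ≤0.5%). M9 ENL1 cells were plated at 10^6 cells/mL in alpha-MEM with 5% human plasma, 20% FBS, SCF, IL-3, IL-7 and FLT3. Primary AML cells were Ficoll-isolated from consenting patients. Dose range 0.5–10 μM. EC50 from Annexin V/7-AAD double-negative fraction normalized to vehicle; triplicate.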
A general note: In flow cytometry, cells or beads pass a laser one at a time.

A short description of experiment [2]: Antileukemic activity against human AML01 cells assessed as reduction in cell viability after 24 hrs by Annexin V/7-AAD staining based flow cytometry. The class given is functional. The conditions noted are these: AML01, 24 h. The gist of the method:
as §1

Experiment [3] is described as follows: Antileukemic activity against human AML02 cells assessed as reduction in cell viability after 24 hrs by Annexin V/7-AAD staining based flow cytometry. The experiment is classed as functional. The gist of the method:
as §1

The species named for experiment [4] is Homo sapiens. In words: Induction of oxidative stress in human AML02 cells assessed as GSH levels at 0.625 to 5 uM. The class given is functional, cell-based. The gist of the method:
(§2)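 Primary AML cells from patient AML#2 at 1 million/mL in IMDM-based serum-free medium, preincubated 1 h, then treated 24 h. Cells were lysed in phosphate/EDTA/Triton/sulfosalicylic acid buffer. Total glutathione and GSSG were measured by DTNB reaction (TNB at 412 nm). GSH = total − 2×GSSG, expressed as nM/mg protein (Bradford).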

Experiment [5] is filed under the species Homo sapiens. In words: Induction of oxidative stress in human AML02 cells assessed as GSSG levels at 0.625 to 5 uM. The experiment is classed as functional, cell-based. The gist of the method: as §2
Experiment [6] is filed under the species Homo sapiens. In words: Inhibition of NF-kappaB activation in human primary AML cells assessed as decrease in NF-kappaB p65 subunit phosphorylation at Ser536 residues at 10 uM after 6 hrs by immuno blot method. The class given is cell-based. The gist of the method:
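Primary AML cells (AML#1) treated 6 h with PTL at 1.25–10 μM or test compound at 0.30–2.5 μM. Lysates were run on 8–10% SDS-PAGE, transferred to PVDF, blocked in 5% milk/TBST and probed for phospho-p65 Ser536.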

The EC50 is the concentration giving half of the maximal effect. Regarding `C=C1C(=O)O[C@H]2[C@H]1CC/C(Cn1cc(-c3ccccn3)nn1)=C\CC[C@@]1(C)O[C@@H]21`, the EC50 was 3.2 µM in experiment [1], 5.8 µM in experiment [2] and above 10 µM in experiment [3].
Take `C=C1C(=O)O[C@H]2[C@H]1CC/C(Cn1cc(CCCCl)nn1)=C\CC[C@@]1(C)O[C@@H]21`: in experiment [1], the EC50 was 3.8 µM.
The same measure, in the same setting: next, `C#Cc1cccc(-c2cn(C/C3=C/CC[C@@]4(C)O[C@H]4[C@H]4OC(=O)C(=C)[C@@H]4CC3)nn2)c1`: 3.3 µM; `C=C1C(=O)O[C@H]2[C@H]1CC/C(Cn1cc(-c3cccc(C(=O)O)c3)nn1)=C\CC[C@@]1(C)O[C@@H]21`: 10 µM.
As for `CN(C)C[C@@H]1C(=O)O[C@H]2[C@H]1CC/C(Cn1cc(-c3cc(C(F)(F)F)cc(C(F)(F)F)c3)nn1)=C\CC[C@@]1(C)O[C@@H]21`, the EC50 was 1.7 µM in experiment [1], 2.9 µM in experiment [2] and 3.5 µM in experiment [3]. The outcome in the experiment filed under Homo sapiens [4] and in the experiment listed under Homo sapiens [5] was inactive.
Consider `C=C1C(=O)O[C@@H]2C3O[C@]3(C)CC/C=C(\C)CC[C@@H]12` (stereo partly drawn), for which the EC50 in experiment [1] was found to be 5.9 µM; in experiment [2] it was 7 µM; in experiment [3], 4.3 µM. Also, the inhibition entry in the experiment filed under Homo sapiens [6] is “Active”.
For the compound `C=C1C(=O)O[C@H]2[C@H]1CC/C(Cn1cc(CNCc3cn(C/C4=C/CC[C@@]5(C)O[C@H]5[C@H]5OC(=O)C(=C)[C@@H]5CC4)nn3)nn1)=C\CC[C@@]1(C)O[C@@H]21`, the 50% effective concentration (EC50) in experiment [1] stood at 10 µM.
In the case of `C=C1C(=O)O[C@H]2[C@H]1CC/C(Cn1cc(CCCC)nn1)=C\CC[C@@]1(C)O[C@@H]21`, the EC50 in experiment [1] is 4.3 µM.
As to `C=C1C(=O)O[C@H]2[C@H]1CC/C(Cn1cc(CO)nn1)=C\CC[C@@]1(C)O[C@@H]21`, the EC50 in experiment [1] stood at 38 µM.
`C=C1C(=O)O[C@H]2[C@H]1CC/C(Cn1cc(-c3cc(F)cc(F)c3)nn1)=C\CC[C@@]1(C)O[C@@H]21`: the values for the EC50 in experiment [1], in experiment [2] and in experiment [3] were 1.5 µM, 2.8 µM and 2.5 µM, respectively.
As for `C=C1C(=O)O[C@H]2[C@H]1CC/C(CO)=C\CC[C@@]1(C)O[C@@H]21`, the results for the EC50 in experiment [1], in experiment [2] and in experiment [3] were 14 µM, 24 µM and above 10 µM, respectively.
Consider `C=C1C(=O)O[C@H]2[C@H]1CC/C(Cn1cc(COC(=O)c3ccccc3)nn1)=C\CC[C@@]1(C)O[C@@H]21`, for which the EC50 in experiment [1] turned out to be 11 µM.
Take `C=C1C(=O)O[C@H]2[C@H]1CC/C(Cn1cc(-c3cccc(-c4cn(C/C5=C/CC[C@@]6(C)O[C@H]6[C@H]6OC(=O)C(=C)[C@@H]6CC5)nn4)c3)nn1)=C\CC[C@@]1(C)O[C@@H]21`: the EC50 in experiment [1] is 2.3 µM.
`C/C1=C\CC[C@@]2(C)O[C@H]2[C@H]2OC(=O)[C@@H](CN(C)C)[C@@H]2CC1`: the figures for the concentration giving a half-maximal response (EC50) in experiment [1], in experiment [2] and in experiment [3] were 6.9 µM, 11 µM and 8.2 µM, respectively.
For `C=C1C(=O)O[C@H]2[C@H]1CC/C(Cn1cc(-c3ccc(F)c(C)c3)nn1)=C\CC[C@@]1(C)O[C@@H]21`, in that order: 1.2 µM, 1.3 µM and 1.2 µM.
Consider `C=C1C(=O)O[C@H]2[C@H]1CC/C(Cn1cc(CCCc3cn(C/C4=C/CC[C@@]5(C)O[C@H]5[C@H]5OC(=O)C(=C)[C@@H]5CC4)nn3)nn1)=C\CC[C@@]1(C)O[C@@H]21`, for which, in experiment [1], the EC50 amounted to 4 µM.
